VIM-2 inhibitor = VIM-2 metallo-beta-lactamase inhibitors, primary screen, biochemical, epi-absorbance readout, Pseudomonas aeruginosa enzyme; purified VIM-2, nitrocefin hydrolysis, epi-absorbance fluorescence; inhibition, % at 5.6 µM; 290,000 tested, 0.89% active; AID 1527, 2009;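 active = inhibition above the mean of all tested compounds plus 3 SD, cutoff set per screening run, cut at about 7.5% in these data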;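 note: red hydrolysis product quenches plate fluorescence so inhibitors raise well fluorescence; 0% = enzyme with DMSO and 100% = DMSO without enzyme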
Runt-SMMHC FRET = inhibitors of RUNX1 Runt–CBFb-SMMHC binding, primary screen, biochemical, FRET, Cerulean-Runt, Venus-CBFb-SMMHC, uHTS. Runt-related transcription factor 1 (Homo sapiens) + Core-binding factor subunit beta …. Cerulean-Runt/Venus-CBFb-SMMHC FRET ratio 530/480, 1 h. inhibition, % at 20 µM. 220,000 tested, 0.74% active. AID 1434, 2008;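 active = mean inhibition across duplicate retests at 20 µM reaching about 50%, limit read from the data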;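 note: 0% = DMSO wells and 100% = wells with excess untagged CBFb-SMMHC; inhibitors lower the FRET ratio by blocking Runt binding to CBFb-SMMHC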
Target sequence (Q01196 whole entry, looked up): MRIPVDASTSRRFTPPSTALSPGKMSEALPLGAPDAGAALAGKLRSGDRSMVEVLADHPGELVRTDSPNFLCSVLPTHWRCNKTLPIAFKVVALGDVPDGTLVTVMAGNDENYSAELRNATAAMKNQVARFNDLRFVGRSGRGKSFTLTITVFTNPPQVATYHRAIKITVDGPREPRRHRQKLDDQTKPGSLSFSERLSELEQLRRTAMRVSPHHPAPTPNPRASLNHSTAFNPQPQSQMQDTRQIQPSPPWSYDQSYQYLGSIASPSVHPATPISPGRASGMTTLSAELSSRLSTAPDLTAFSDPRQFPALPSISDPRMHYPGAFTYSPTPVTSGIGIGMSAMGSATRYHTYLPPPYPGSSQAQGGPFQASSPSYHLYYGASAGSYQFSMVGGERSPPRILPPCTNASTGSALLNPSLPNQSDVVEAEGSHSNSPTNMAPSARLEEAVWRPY
Target sequence (Q13951 whole entry, looked up): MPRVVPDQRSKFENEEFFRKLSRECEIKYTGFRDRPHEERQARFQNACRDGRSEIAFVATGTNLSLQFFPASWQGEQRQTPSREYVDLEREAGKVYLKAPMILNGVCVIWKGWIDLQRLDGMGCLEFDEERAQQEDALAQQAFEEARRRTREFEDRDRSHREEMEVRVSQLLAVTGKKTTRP
IMP-1 inh-1 = IMP-1 metallo-beta-lactamase inhibitors, primary screen, biochemical, epi-absorbance readout, Pseudomonas aeruginosa enzyme. metallo-beta-lactamase IMP-1 (Pseudomonas aeruginosa). purified IMP-1, nitrocefin hydrolysis, epi-absorbance fluorescence. inhibition, % at 5.6 µM. 290,000 tested, 0.45% active. AID 1556, 2009;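 active = inhibition above the mean plus 3 SD of all compounds in the same screening run, cut at about 4.5% in these data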;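 note: 0% = IMP-1 with DMSO and 100% = DMSO wells lacking enzyme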
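System – purified recombinant IMP-1 beta-lactamase · Input – IMP-1 dispensed at 0.2 nM · Timing – 15 min preincubation plus 25 min reaction at 25 °C · Signal – Epi-absorbance fluorescence, 480 nm excitation, 530 nm emission · Measure – percent IMP-1 inhibition derived from blank-referenced optical density · Controls – Enzyme-plus-DMSO low control, enzyme-free DMSO high control · Replication – singlicate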
RanGTP-Imp inh = inhibitors of RanGTP-importin-beta interaction, primary screen, biochemical, FRET, CFP-Ran, YFP-importin-beta, homogeneous; AID 2216, 2009; inhibition, % (concentration not given with the values); cell-free CFP-Ran/YFP-importin-beta FRET ratio; 300,000 tested, 1.1% active;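 active = more than half of the replicate wells show a fall in the fluorescence ratio signal beyond about 16%, limit read from the data, passing the limit was not always enough; inconclusive = exactly half of the replicate wells pass the set limit; inactive = fewer than half of replicates pass the limit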;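 note: 0% = DMSO wells and 100% = Ran loaded with GDP instead of GTP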
Runt-CBFb FRET = inhibitors of RUNX1 Runt–CBFb binding, primary screen, biochemical, FRET, Cerulean-Runt, Venus-CBFb, uHTS. Cerulean-Runt/Venus-CBFb FRET ratio 530/480, 1 h. inhibition, % at 20 µM. 220,000 tested, 0.46% active;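 active = inhibition over about 50% at 20 µM in the single-dose screen, limit read from the data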;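 note: 0% = DMSO wells and 100% = excess unlabeled CBFb competitor control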
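Reagent – Venus-CBFb binding partner, 100 nM · Assay system – Cerulean-tagged RUNX1 Runt domain (FRET donor) fusion protein · Input – 100 nM per protein · Incubation – two 1 h room-temperature incubations shielded from light · Measured by – FRET fluorescence · Medium – Tris buffer pH 7.5 with salts and BSA · Benchmarks – unlabeled CBFb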
IMP-1 inh-2 = IMP-1 metallo-beta-lactamase inhibitors, confirmation, selectivity assay for selective VIM-2 inhibitor project, biochemical, epi-absorbance readout, triplicate | inhibition, % at 5.6 µM | shares compounds with VIM-2 inhibitor | 1,300 tested, under 10 active | purified IMP-1, nitrocefin hydrolysis, epi-absorbance fluorescence | AID 1856, 2009; call rule not given here;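 note: 0% = enzyme with vehicle and 100% = vehicle without enzyme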
VIM-2 FRET ctr = VIM-2 inhibitors in FRET format, confirmation, artefact control for selective VIM-2 inhibitor project, biochemical, epi-absorbance artifact exclusion. shares compounds with VIM-2 inhibitor. purified VIM-2, CCF2 FRET substrate hydrolysis. inhibition, % at 5.6 µM. 1,300 tested, 23% active;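 active = inhibition above the mean of all tested compounds plus 3 SD, cut at about 19% in these data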;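 note: 0% = VIM-2 plus DMSO and 100% = no enzyme wells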
TEM-1 counter = TEM-1 serine beta-lactamase inhibitors, counter-screen for VIM-2 inhibitor project, biochemical, epi-absorbance, HTS | shares compounds with VIM-2 inhibitor | 1,300 tested, 3% active | inhibition, % at 5.6 µM | Purified TEM-1, nitrocefin hydrolysis, epi-absorbance fluorescence;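 active = inhibition above that campaign's mean inhibition plus 3 SD, cut at about 0.46% in these data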;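 note: 0% = TEM-1 with DMSO and 100% = TEM-1 with 100 µM potassium clavulanate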
VIM-2 inh conf = VIM-2 metallo-beta-lactamase inhibitors, confirmation, biochemical, epi-absorbance, hits shared with IMP-1 screen; purified VIM-2, nitrocefin hydrolysis; 1,300 tested, 96% active; shares compounds with VIM-2 inhibitor; inhibition, % at 5.6 µM; AID 2187, 2009;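 active = inhibition of the VIM-2 beta-lactamase enzyme above about 11% from the earlier first-round screen, limit read from the data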;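 note: 0% = VIM-2 with DMSO and 100% = buffer wells without enzyme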
Starred values were filed as active, the others as inactive; ? = inconclusive; nt = no result shown. This is a sample that favours compounds with a hit; in the whole collection about 2.6% have one here.

SMILES	VIM-2 inhibitor	Runt-SMMHC FRET	IMP-1 inh-1	RanGTP-Imp inh	Runt-CBFb FRET	IMP-1 inh-2	VIM-2 FRET ctr	TEM-1 counter	VIM-2 inh conf
CC/C(=N\NC(=O)C1CCCC1)c1cccc(Br)c1	-2	nt	-4	nt	nt	nt	nt	nt	nt
COc1cc(/C=C2\SC(=S)N(CCC(=O)N3CCN(C)CC3)C2=O)cc(OC)c1OC	15*	nt	2	-7	nt	-2	1	-6	25*
Cc1nc(C(=O)N2CCC(n3nccc3NC(=O)Nc3ccccc3Cl)CC2)cs1	0	nt	-1	5	nt	nt	nt	nt	nt
O=S(=O)(c1ccc(C2CCCCC2)cc1)N1CCOCC1	1	4	1	?	-5	nt	nt	nt	nt
CCOc1ccc(-c2nnc(-c3ccncc3)o2)cc1OCC	24*	-1	-1	-2	-2	-3	-4	-4	31*
COC(=O)c1c(-c2ccncc2)csc1NC(=O)c1ccoc1C	50*	1	-1	10	-7	-3	-5	-5	74*
CC(=O)N1CN(CCCn2ccnc2)Cc2c1sc1c2CCCC1	26*	3	-5	-2	3	-2	-8	-5	46*
CC1CCCCN1CCNC(=O)c1cc2c(=O)n(C)c3ccccc3c2n1C (stereo not given)	20*	7	-4	8	1	-2	4	-7	31*
CCN1CCN(CCCNC(=O)CCCn2nc(C)c3sc4ccccc4c3c2=O)CC1	13*	nt	-1	-2	nt	-4	4	-6	16*
C/C(=N\NC(=O)c1ccc(Br)o1)c1cc2c(cc1NC(=O)CCC(=O)O)OCO2	-5	nt	-2	nt	nt	nt	nt	nt	nt
O=c1oc2ccccc2cc1-c1nc(-c2cccs2)cs1	-2	-129	-4	-85	-24	nt	nt	nt	nt
CCN1CCN(CC(=O)Nc2ccc(C)c(Br)c2)CC1	-4	nt	1	-6	nt	nt	nt	nt	nt
CCN(CC)CCNC(=O)c1ccc(NC(=O)c2ccccc2-c2ccc(C(F)(F)F)cc2)cc1	-4	nt	-5	0	nt	nt	nt	nt	nt
CCOC(=O)N1CCN(C(=O)c2cc3c(=O)n(C)c4ccccc4c3n2C)CC1	4	-3	-4	0	2	nt	nt	nt	nt
O=C(/C=C/c1ccc([N+](=O)[O-])cc1)Nc1cccc(C(=O)Nc2ccccc2C(=O)O)c1	0	nt	-1	0	nt	nt	nt	nt	nt
Cc1ccc(-c2csc(=Nc3cccnc3)n2CCCn2ccnc2)cc1C	18*	-30	-4	-1	-3	-2	-25	-8	30*
Oc1cccc(/C=N/Nc2cc(N3CCOCC3)nc(N3CCOCC3)n2)c1	-1	2	-2	6	1	nt	nt	nt	nt
O=C(O)c1cc(S(=O)(=O)N2CC3CC3C2C(=O)O)c(Cl)cc1Cl (stereo not given)	-2	nt	-2	-2	nt	nt	nt	nt	nt

Bioassay records (PubChem)
